Experimental data as given in ChEMBL document CHEMBL1130425, “An orally bioavailable pyrrolinone inhibitor of HIV-1 protease: computational analysis and X-ray crystal structure of the enzyme complex” (J Med Chem, 1997).

Key:
[1] = target: Human immunodeficiency virus type 1 protease (Human immunodeficiency virus 1) (UniProt Q72874); assay: Cellular antiviral activity against HIV-1 Protease
[2] = target: Human immunodeficiency virus type 1 protease (Human immunodeficiency virus 1, UniProt Q72874); assay: Inhibition of HIV-1 protease
[3] = Ratio of CIC95 to IC50 values
In short: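 Ratio computed by dividing the cellular antiviral CIC95 by the IC50 from the purified HIV-1 protease inhibition assay, both in nM.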

| IC95 [1] [nM] | IC50 [2] [nM] | Ratio [3] | SMILES |
| --- | --- | --- | --- |
| 800 | 11.9 | – | CC(C)(C)OC(=O)N[C@@H](Cc1ccccc1)[C@@H](O)C[C@]1(Cc2ccccc2)N=CC(C2c3ccccc3C[C@H]2O)=C1O (some centres undefined) |
| 100 | 2 | – | O=C(N[C@@H](Cc1ccccc1)[C@@H](O)C[C@]1(Cc2ccccc2)N=CC(C2c3ccccc3C[C@H]2O)=C1O)O[C@H]1CCOC1 (some centres undefined) |
| – | 6 | – | CC(C)(C)OC(=O)N[C@@H](Cc1ccccc1)[C@@H](O)C[C@]1(Cc2ccc(O)cc2)N=CC(C2c3ccccc3C[C@H]2O)=C1O (some centres undefined) |
| – | – | 10000 | CC(C)C[C@H](NC(=O)[C@H](Cc1ccccc1)C[C@H](O)[C@H](Cc1ccccc1)NC(=O)OC(C)(C)C)C(=O)N[C@@H](Cc1ccccc1)C(N)=O |
| – | 7 | – | CC(C)(C)OC(=O)N[C@@H](Cc1ccccc1)[C@@H](O)C[C@@](C)(Cc1ccccc1)C(=O)NC1c2ccccc2C[C@H]1O (single isomer, unassigned) |
| – | 86 | – | CC(C)(C)OC(=O)N[C@@H](Cc1ccccc1)[C@@H](O)CC1(Cc2ccccc2)CCN(C2c3ccccc3C[C@H]2O)C1=O (single isomer, unassigned) |
| 3 | 0.03 | 100 | O=C(N[C@@H](Cc1ccccc1)[C@@H](O)C[C@@H](Cc1ccccc1)C(=O)NC1c2ccccc2C[C@H]1O)OC1CCOC1 (single isomer, unassigned) |
| – | 186 | – | CN(C(=O)[C@H](Cc1ccccc1)C[C@H](O)[C@H](Cc1ccccc1)NC(=O)OC(C)(C)C)C1c2ccccc2C[C@H]1O (single isomer, unassigned) |
| 25 | – | – | CC(C)(C)NC(=O)[C@@H]1CN(Cc2cccnc2)CCN1C[C@@H](O)C[C@@H](Cc1ccccc1)C(=O)NC1c2ccccc2C[C@H]1O (single isomer, unassigned) |

| SMILES | IC95 [1] [nM] | IC50 [2] [nM] | Ratio [3] |
| --- | --- | --- | --- |
| CC(C)(C)OC(=O)N[C@@H](Cc1ccccc1)[C@@H](O)C[C@@H](Cc1ccccc1)C(=O)NC1c2ccccc2C[C@H]1O (single isomer, unassigned) | – | – | 1330 |
